Experimental data from different studies.
Protocols differ between the studies behind these lines.
Target: NUAK family SNF1-like kinase 1 (NUAK1, Homo sapiens, UniProt O60285)
Residues used in one study (O60285 1-661): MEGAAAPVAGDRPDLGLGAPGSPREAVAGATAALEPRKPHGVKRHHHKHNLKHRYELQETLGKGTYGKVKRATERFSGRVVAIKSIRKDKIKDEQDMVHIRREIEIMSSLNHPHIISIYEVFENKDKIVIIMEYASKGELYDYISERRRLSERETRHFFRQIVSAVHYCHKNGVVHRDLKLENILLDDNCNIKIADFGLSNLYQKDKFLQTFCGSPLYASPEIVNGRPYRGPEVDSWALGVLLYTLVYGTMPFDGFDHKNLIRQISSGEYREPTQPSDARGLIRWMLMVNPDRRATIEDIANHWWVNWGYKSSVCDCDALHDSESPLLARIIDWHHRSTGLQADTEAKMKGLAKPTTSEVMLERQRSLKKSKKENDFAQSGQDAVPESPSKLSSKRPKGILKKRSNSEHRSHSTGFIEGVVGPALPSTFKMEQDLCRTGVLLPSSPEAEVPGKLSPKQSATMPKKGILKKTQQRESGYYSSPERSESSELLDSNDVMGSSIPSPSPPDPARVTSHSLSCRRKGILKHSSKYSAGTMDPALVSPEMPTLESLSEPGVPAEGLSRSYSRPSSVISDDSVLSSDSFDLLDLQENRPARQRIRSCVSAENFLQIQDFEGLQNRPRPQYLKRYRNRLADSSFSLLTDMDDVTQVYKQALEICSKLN

`COc1ccnn2ncc(-c3ccnc(N(C)C)n3)c12` gave a remaining binding of 82% (binding; 1 µM).
For `CCC(=N\O)/C(C)=C/c1ccc(F)cc1`, the remaining binding was 100% (cell-free assay; competition with immobilised ligand; 1 µM).
With `COc1cnc(Nc2cccc(S(N)(=O)=O)c2)nc1N1CCN(c2ccccc2)C(=O)C1` the remaining binding was 86% (binding; competition with immobilised ligand; 1 µM).
`C[C@@H]1CCN(c2nccc(-c3cnn4ncccc34)n2)C1` has a remaining binding of 93% (binding; 1 µM).
For `O=C(NCCCN1CCOCC1)c1ccc(Nc2nccc(-c3cc4ccccc4s3)n2)cc1`, the remaining binding was 13% (binding; competition with immobilised ligand; 1 µM).
`c1cnn2ncc(-c3ccnc(N4CCC45COC5)n3)c2c1` has a remaining binding of 100% (binding; 1 µM).
With `C[C@H](c1ccnc(Nc2nc3ccc(-c4cc(N(C)C)ncn4)cc3[nH]2)c1)N1CCN(C(=O)CC(F)(F)F)CC1` the remaining binding was 93% (cell-free assay; competition with immobilised ligand; 0.1 µM).
The remaining binding of `N[C@@H]1CCN(c2nccc(-c3cnn4ncccc34)n2)C1` is reported as 44% (binding; 1 µM).
With `Cn1cc(Cl)c2c(Oc3c(F)cc(Nc4cc(Cl)nc(N)n4)cc3F)ccnc21` the remaining binding was 96% (cell-free assay; competition with immobilised ligand; 0.1 µM).
With `CNC(=O)[C@@H]1CC[C@@H](n2c(-c3ccc4cnccc4c3)nc3ccc(C(=O)NCc4cccc(C(N)=O)c4)cc32)C1` the remaining binding was 84% (binding; competition with immobilised ligand; 1 µM).
With `CCN1CCN(Cc2ccc(C(=O)Nc3ccc(C)c(Oc4ccc5c(c4)CC(=O)N5)c3)cc2C(F)(F)F)CC1` the remaining binding was 100% (binding; competition with immobilised ligand; 1 µM).
The remaining binding of `CN(C)C(=O)Cn1cc(-c2nc([C@@](C)(c3ccc(-c4cnc(N)nc4)cc3)C3CC3)no2)cn1` is reported as 100% (cell-free assay; competition with immobilised ligand; 1 µM).
For `O=C(c1ccc(Nc2ncc(Cl)c(-c3cc4ccccc4s3)n2)cc1)N1CCC(N2CCCC2)CC1`, the remaining binding was 2.6% (binding; competition with immobilised ligand; 1 µM).
`O=C(Nc1c[nH]nc1C(=O)NC1CCNCC1)c1cc(F)cc(F)c1` has a remaining binding of 76% (binding; competition with immobilised ligand; 1 µM).
`CCCCN(CCCC)C(=O)CN1C[C@@H](c2cc(OC)c3c(c2)OCO3)[C@H](C(=O)O)[C@H]1CC(C)(C)CCC` has a remaining binding of 82.4% (cell-free assay; competition with immobilised ligand; 1 µM).
`O=C(c1ccc(Nc2nccc(-c3cc4ccccc4s3)n2)cc1)N1CCC(N2CCCC2)CC1` has a remaining binding of 22% (binding; competition with immobilised ligand; 1 µM).
With `O=C(NC[C@@H]1[C@H]2CN(C(=O)OCc3cc(C(F)(F)F)cc(C(F)(F)F)c3)C[C@@H]12)c1ccc2[nH]nnc2c1` the remaining binding was 87% (cell-free assay; competition with immobilised ligand; 1 µM).
`CN(C)c1nccc(-c2cnc3ncccn23)n1` gave a remaining binding of 98% (binding; 1 µM).
